Bioassay records from PubChem.
Hits are enriched below; roughly 4% of the tested compounds scored in any of these assays.
CHO parental Ca = signal in parental CHO cells, OX1R antagonist counter-screen; AID 463079; actives 0.63% (n = 330,000); parental CHO-K1, ATP-induced calcium, Fluo-8 fluorescence; inhibition, % at 5.6 µM;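 active = inhibition above that plate's mean sample inhibition plus 3 SD, cut at about 26% in these data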
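Test system: parental CHO cells; detection: calcium-sensitive Fluo-8 fluorescence; evaluation: percent inhibition of calcium signal; also added: ATP as calcium-mobilizing challenge; repeats: one well per compound; control set: ATP-challenged DMSO wells low, unchallenged DMSO wells high; compound: single nominal dose of 5.6 µM per compound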
OX1R antag-1 = OX1R (human) antagonism; OX1R-expressing cells, FRET antagonist read-out; inhibition, % at 6.6 µM; actives 1.8% (n = 330,000); AID 485270; in the data active = inhibition mostly above about 38%, no sharp cut-off; inactive = mostly below about 40%
Target sequence (O43613 whole entry, looked up): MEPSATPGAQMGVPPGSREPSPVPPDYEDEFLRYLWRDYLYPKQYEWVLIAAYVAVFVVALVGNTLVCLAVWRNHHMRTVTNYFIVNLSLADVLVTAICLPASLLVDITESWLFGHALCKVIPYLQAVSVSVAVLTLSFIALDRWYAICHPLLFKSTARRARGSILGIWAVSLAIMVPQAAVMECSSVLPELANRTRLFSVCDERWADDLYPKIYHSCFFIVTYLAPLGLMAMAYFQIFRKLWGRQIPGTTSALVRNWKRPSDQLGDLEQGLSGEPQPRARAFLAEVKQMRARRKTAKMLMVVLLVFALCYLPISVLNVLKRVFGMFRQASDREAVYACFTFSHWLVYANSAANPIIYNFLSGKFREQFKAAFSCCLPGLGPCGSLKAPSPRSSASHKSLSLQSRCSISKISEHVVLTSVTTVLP
OX1R antag-2 = human HCRTR1 antagonism; AID 434989; CHO/OX1R cells, Fluo-8 calcium fluorescence, orexin A; O43613; actives 0.43% (n = 330,000); inhibition, % at 5 µM;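 active = inhibition above its plate's threshold, mean inhibition of all tested compounds on the plate plus 3 SD, cut at about 37% in these data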
TAAR1 antagonist = human TAAR1 antagonism. Q96RJ0. actives 1.5% (n = 360,000). CHO RD-HGA16 TAAR1, Fluo-8 calcium fluorescence, antagonist. inhibition, % at 3 µM;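 active = inhibition above a per-plate cutoff, the mean inhibition of test compounds on that plate plus 3 SD, cut at about 49% in these data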
Target sequence (Q96RJ0 whole entry, looked up): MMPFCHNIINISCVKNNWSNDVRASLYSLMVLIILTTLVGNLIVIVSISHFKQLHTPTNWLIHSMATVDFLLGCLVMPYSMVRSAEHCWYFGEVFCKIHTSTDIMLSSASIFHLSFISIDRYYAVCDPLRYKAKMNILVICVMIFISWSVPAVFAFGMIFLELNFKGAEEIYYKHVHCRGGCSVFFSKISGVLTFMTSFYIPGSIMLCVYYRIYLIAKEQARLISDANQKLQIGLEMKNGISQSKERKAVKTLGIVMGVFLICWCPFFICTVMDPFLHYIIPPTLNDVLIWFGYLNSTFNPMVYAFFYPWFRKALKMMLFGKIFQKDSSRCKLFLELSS
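Test system: hTAAR1-expressing CHO RD-HGA16 cells, Gα16-coupled; Probe or stimulus: EC80 β-phenethylamine stimulus; Compound dosing: single nominal final test compound concentration of 3 µM; Timing: 140 s kinetic read after compound, 140 s after agonist; Signal: Fluo-8 calcium-sensitive fluorescence; Measure: % inhibition of agonist calcium response; Controls: DMSO and EC80 PEA controls.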
TAAR1 agonist = human TAAR1 agonism; actives 0.99% (n = 360,000); Q96RJ0; activation, % at 3 µM; AID 624467; CHO RD-HGA16 TAAR1, Fluo-8 calcium fluorescence; vehicle wells 0%, saturating PEA agonist 100%;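 active = activation above the mean activation of all test compounds in the run plus 3 SD, cut at about 38% in these data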
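Test system: RD-HGA16 (CHO) cells co-expressing Gα16 and hTAAR1; dosing: one-point dosing at 3 µM (nominal); timing: 17-24 h seeding, 75 min 37 °C dye, 30 min RT; signal: kinetic Fluo-8 calcium fluorescence; read-out basis: % activation relative to PEA EC100 response; controls: DMSO and PEA EC100; replicates: n 1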
Of the large screens only hits and unclear results are named; the others gave an inactive call.

Cc1ccc(Nc2ncnc3c2oc2ccccc23)cc1	none
COc1ccccc1CNS(=O)(=O)c1ccc2c(c1)CC(C)N2C(=O)C1CC1 (stereo not given)	none
O=C(Nc1ccc(C(=O)N2CCOCC2)cc1)c1ccc([N+](=O)[O-])cc1	OX1R antag-1 44
C[C@@H]1ON(C)[C@H]2C[C@H]3c4cc(N5CCCCC5)ccc4CCN3C[C@@H]12	none (no result: CHO parental Ca, OX1R antag-1, OX1R antag-2)
CN(C)CCCN1C(=O)c2cccc3cccc(c23)C1=O	OX1R antag-1 56.0
O=C(NCCCn1ccnc1)c1cc2cc([N+](=O)[O-])ccc2oc1=O	OX1R antag-1 69
C/C(=N/NS(=O)(=O)c1ccc(Br)cc1)c1ccc(NC(=O)c2ccc(C)o2)cc1	TAAR1 agonist 38.5
CSc1cccc(NC(=O)Nc2ccc(Cl)cc2)c1	CHO parental Ca 80.6, OX1R antag-1 50.5, OX1R antag-2 49.3
O=C(O)CC1(CC(=O)Nc2cccc(C(=O)O)c2)CCCC1	none
C=CC[C@@H](CC(=O)N(CCO)Cc1ccccc1)C(=O)N[C@H](COC(=O)[C@@H](CC=C)CC(=O)OC(C)(C)C)Cc1c[nH]c2ccccc12	TAAR1 antagonist 60
COc1ccc2[nH]c(=O)c(CN(C3CCCCC3)C(c3nnnn3Cc3ccco3)C(C)C)cc2c1 (stereo not given)	none (no result: TAAR1 antagonist, TAAR1 agonist)
CCN(CC)c1ccc([N+](=O)[O-])cc1C(=O)N1CCOCC1	none
COc1ccccc1CCNC(=O)C(=O)NCCC1CCCCN1S(=O)(=O)c1ccccc1 (stereo not given)	OX1R antag-1 60
C[C@H](O)[C@@H]1CN2CCc3c([nH]c4ccccc34)[C@@H]2C[C@@H]1N(C)CC1CCCCC1	none (no result: CHO parental Ca, OX1R antag-1, OX1R antag-2)
COc1cccc(CN(C)C(=O)c2cc(-c3ccc(F)cc3)nc3ccccc23)c1	none (no result: TAAR1 antagonist, TAAR1 agonist)
NC(=O)c1ccc(NS(=O)(=O)c2ccc(S(=O)(=O)N3CCCC3)cc2)cc1	none (no result: CHO parental Ca, OX1R antag-1, OX1R antag-2)
CCOC(=O)c1cccc(NC(=O)CCNS(=O)(=O)c2cc(Br)cnc2N)c1	OX1R antag-1 63
COc1ccc2nc3ccccc3nc2c1NC(=O)c1ccccc1Cl	OX1R antag-1 51
Cc1ccc(NC2=CC(=O)C(=O)c3ccccc32)cc1	OX1R antag-1 52
O=c1nc(/C=C/c2ccc(-c3ccc(F)cc3)o2)cc(C(F)(F)F)[nH]1	OX1R antag-2 53 (no result: TAAR1 antagonist, TAAR1 agonist)
COc1ccc(N2CCN(C(=O)CCS(=O)(=O)c3ccc(OC)cc3)CC2)cc1	none
COc1ccc(-c2cc(C(=O)Nc3c(Cl)cc(Cl)cc3Cl)c3ccccc3n2)cc1OC	none
O=C(Nc1ccccc1C(=O)O)c1cccc(N2C(=O)c3ccccc3C2=O)c1	none
COC(=O)C=C1CCC2C3CC(F)C4(O)CC(=O)CCC4(C)C3C(=O)CC12C (stereo not given)	none (no result: CHO parental Ca, OX1R antag-1, OX1R antag-2)
O=C(Cn1cnc2cc([N+](=O)[O-])ccc2c1=O)NCc1ccc(Cl)cc1	none
COc1ccc2[nH]c(C(=O)N/N=C/c3ccccc3OC)cc2c1	OX1R antag-1 56
Cn1cccc1C(=O)NC(=O)COC(=O)CCNS(=O)(=O)c1ccc(Cl)cc1	none
O=C(O)c1ccccc1NC(=O)c1cc(-c2ccccc2)nc2ccccc12	OX1R antag-1 57
CNC(=O)c1ccsc1NC(=O)c1ccccc1	OX1R antag-1 43
C[C@@H]1CN([C@@H](C)CO)C(=O)CCCn2nncc2CO[C@H]1CN(C)S(=O)(=O)c1cn(C)cn1	none (no result: CHO parental Ca, OX1R antag-1, OX1R antag-2)
CCOc1ccc(S(=O)(=O)N2CCCC(C(=O)Nc3cccc(C)c3)C2)cc1 (stereo not given)	none
CCc1sc(N2C(=O)C3C4CCC(C4=C(C)C)C3C2=O)nc1-c1ccccc1 (stereo not given)	OX1R antag-1 38.0
CCOC(=O)c1c(C)[nH]c(C)c1C(=O)CSc1nc2ccccc2n1CC	TAAR1 antagonist 49
CC(C)n1c2ccccc2c2nnc(SCC(=O)OCN3C(=O)c4ccccc4C3=O)nc21	OX1R antag-1 49.6
COc1ccc(NC(=O)C2=CN3CCS(=O)(=O)N=C3C=C2)c(OC)c1	none
COc1cc(/C=C/C(=O)c2ccc3c(c2)OCO3)cc(Cl)c1O	CHO parental Ca 44, OX1R antag-2 49, TAAR1 agonist 56
CCC(c1nc2ccccc2[nH]1)n1c(-c2ccnc(Cl)c2)nc2ccccc21 (stereo not given)	none (no result: CHO parental Ca, OX1R antag-1, OX1R antag-2)
COc1cc(/C=N/NC(=O)c2cccc(NC(=O)c3ccccc3Cl)c2)ccc1O	TAAR1 antagonist 53
CC(=O)N1CCN(C(=O)COC(=O)/C=C/c2ccccc2[N+](=O)[O-])CC1	OX1R antag-1 37
COC(=O)c1sc(S(=O)(=O)NC(Cc2ccccc2)C(=O)O)c(C(=O)OC)c1C (stereo not given)	OX1R antag-1 32
N#C/C(=C/c1ccc(N2CCOCC2)o1)C(=O)NC1CCCCC1	none
NC(Cc1ccc(O)cc1)C(=O)NN=Cc1ccccc1Cl (stereo not given)	none (no result: CHO parental Ca, OX1R antag-1, OX1R antag-2)
CCOC(=O)CC1C(=O)NCCN1c1nc2ccc(C)cn2c(=O)c1/C=C1\SC(=S)N(CC(C)C)C1=O (stereo not given)	CHO parental Ca 27, OX1R antag-2 49 (no result: TAAR1 antagonist, TAAR1 agonist)
COc1ccc2cc(Br)ccc2c1CC(=O)NC(C)(C)C	CHO parental Ca 54
CNc1nc(N/N=C/c2cc([N+](=O)[O-])ccc2F)nc(Nc2ccccc2)n1	none (no result: CHO parental Ca, OX1R antag-1, OX1R antag-2)
Cc1cccc(OCC(=O)NNc2c3ccccc3nc3ccccc23)c1	OX1R antag-1 40.8, TAAR1 antagonist 60.5
CCC(=O)c1ccc(OCC(=O)OCC(=O)N2c3ccccc3NC(=O)C2(C)C)cc1	TAAR1 antagonist 52
CCN1C(=O)C(CC(=O)Nc2cccc(C(C)=O)c2)S/C1=N\c1ccccn1 (stereo not given)	none
C/C(CC(=O)Nc1ccc2ccccc2c1)=N\NC(=O)c1ccc(O)c(O)c1	none
COc1ccc(CCNC(=O)Cn2cnc3sc(C)c(-c4ccc(F)cc4)c3c2=O)cc1OC	TAAR1 agonist 54
COC(=O)c1cccc2c([N+](=O)[O-])c(NC(C)=O)cc(C(=O)OC)c12	none (no result: CHO parental Ca, OX1R antag-1, OX1R antag-2)
COC(=O)C1=C(C)N(Cc2cccc(C(F)(F)F)c2)C(=NCc2cc(OC)c(OC)c(OC)c2)NC1c1ccc(Cl)cc1 (stereo not given)	none (no result: CHO parental Ca, OX1R antag-1, OX1R antag-2)
CC(=O)c1ccc(NC(=O)c2ccc(S(=O)(=O)N3CCCC3)cc2)cc1	none
N#Cc1ccccc1S(=O)(=O)N1CCN(c2nc(-c3cccnc3)nc3ccccc23)CC1	TAAR1 antagonist 51 (no result: CHO parental Ca, OX1R antag-1, OX1R antag-2)
Fc1ccc2[nH]c3c(Cl)ncnc3c2c1	none
O=C(c1ccccc1SCc1ccc(F)cc1)N1CCOCC1	none
O=C(Nc1ccc(N2CCOCC2)c(Cl)c1)c1ccc([N+](=O)[O-])o1	none (no result: CHO parental Ca, OX1R antag-1, OX1R antag-2)
CC1CCc2[nH]c3ccc(C(=O)N4CCCC(C(F)(F)F)C4)cc3c2C1 (stereo not given)	none
CCN(C(=O)COC(=O)c1cccnc1SC)C1CCCCC1	OX1R antag-1 57
CCC(NC(=O)/C(=C\c1ccc2c(c1)OCO2)NC(C)=O)C(=O)O (stereo not given)	none
CC(=O)c1ccc(NC(=O)c2ccc3c(=O)n4c(nc3c2)CCCCC4)cc1	none
